Measurements published in PubChem BioAssay.
Records with an inconclusive call do not appear.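 How the source made its calls, unless noted: active means viability increase at or above a cutoff of the median across tested compounds plus 3 SD (cut at about 8.5% in these data, passing the limit was not always enough); inconclusive means some gains above the cutoff, reason not given; inactive means the rest.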

Tests used:
[1] = S. cerevisiae growth inhibition in permissive medium (OD615), pilot counter-assay for S. cerevisiae lifespan shortening project, permissive growth control (AID 705;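 active means growth inhibition above 25% in both replicates, a cutoff set 3 SD above the mean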); conditions: OD615, 24 h, at 10 µM, stronger effect = higher value
Summary of the method: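 assay system = Saccharomyces cerevisiae strain carrying genetically modified DeaD replicative-lifespan system | medium = SC raffinose/galactose permissive medium | dosing = 10 µM single dose, 0.25% DMSO | schedule = 24 h compound exposure at 30 °C after 4 h pre-growth | measured by = OD at 615 nm | read-out basis = growth inhibition from lowered OD615 after 24 h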

[2] = S. cerevisiae growth inhibition in restrictive medium, OD615, pilot screen, restrictive growth control, yeast lifespan reduction project (AID 706;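 active means growth inhibition above a set limit, 3 SD over mean compound inhibition, in both replicates, cut at about 43% in these data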;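 further: modified DeaD lifespan yeast strain shifted to restrictive glucose medium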); conditions: OD615, 48 h, at 10 µM, stronger effect = higher value
Summary of the method: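 Buffer or medium: CSMM-D glucose medium. Material: genetically modified Saccharomyces cerevisiae, DeaD replicative lifespan assay strain. Times: 48 h compound exposure at 30 °C. Measured by: optical density at 615 nm.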

[3] = doxorubicin toxicity protection in MRP-1 cells – H69AR cells, CellTiter-Glo, duplicate, MRP-1 activator project, pilot screen (AID 807); conditions: H69AR viability with doxorubicin, CellTiter-Glo luminescence; at 10 µM; stronger effect = higher value;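 further: compound pretreatment 18-22 h then 72 h combined with doxorubicin; 0% = doxorubicin alone and 100% = vehicle without doxorubicin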
[4] = viability of HCT116 without oncogenic beta-catenin – human colon tumor cells, pilot screen (AID 823;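 active means cell viability at or below a set limit in both duplicate runs, the limit being the all-compound median minus 4 SD, cut at about 23% in these data, passing the limit was not always enough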;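 further: 0% = wells killed by 20 µM Hyamine and 100% = untreated DMSO cell wells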); conditions: HCT116 beta-catenin knockout viability, CellTiter-Glo, 60 h; at 10 µM; stronger effect = lower value
[5] = viability of PTEN-null HCT116 cells – cell-based, HCT116 clonal line, CellTiter-Glo, pilot screen (AID 824;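 active means viability at or below 27.92% in each of two runs, the all-compound median minus 4 SD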;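 further: 0% = 20 µM Hyamine control and 100% = vehicle cell control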); conditions: HCT116 PTEN-deleted viability, 60 h, at 10 µM, stronger effect = lower value
[6] = RAM pathway blockade in budding yeast – dse1pr::URA3 reporter, 5-FOA selection, pilot screen (AID 869;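 active means inhibition over a set limit, the all-compound mean plus 3 SD, in both replicate runs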;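 further: 0% = DMSO wells with no growth and 100% = 10 µM 1-NA-PP1 with full growth; RAM network block rescues cells from 5-FOA so hits raise OD615 growth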); conditions: S. cerevisiae dse1pr::URA3 5-FOA growth, OD615, 2 d; at 10 µM; stronger effect = higher value; strain carries analog-sensitive mutant Cbk1 kinase
[7] = RAM signaling pathway blockade in yeast – S. cerevisiae, Pdr1DBD-CYC8 efflux-inhibited sensitized strain, primary screen (AID 1298;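 active means RAM network inhibition above 8.4% in each of two replicates, 3 SD over the compound average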;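 further: 0% = DMSO untreated cells without growth and 100% = 10 µM 1-NA-PP1 full growth; higher means more yeast growth rescued from 5-FOA killing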); conditions: S. cerevisiae cbk1-as DSE1-URA3 strain, 5-FOA growth OD615, 2 d; at 50 µM; stronger effect = higher value

CCN(c1cccc(C)c1)S(=O)(=O)c1cccc2nsnc12
inactive: growth inhibition [1] -12.6% | growth inhibition [2] -20.3% | viability increase [3] -3.59% | viability [4] 77.1% | viability [5] 88.8% | inhibition [6] 1.4% | RAM network inhibition [7] 4.75%

Cc1ccc(OCC(=O)NCc2ccccn2)c(Br)c1
inactive: growth inhibition [1] 2.21% | growth inhibition [2] -9.19% | viability increase [3] -1.45% | viability [4] 97.8% | viability [5] 95% | inhibition [6] 0.22% | RAM network inhibition [7] 0.01%

Cc1nnc(NC(=O)C(C)Sc2nncn2C)s1 (stereo not given)
inactive: growth inhibition [1] -15.9% | growth inhibition [2] -22.2% | viability increase [3] 3.71% | viability [4] 107% | viability [5] 94.8% | inhibition [6] 1.18% | RAM network inhibition [7] 1.06%

COC(=O)c1c(NC(=O)c2nc3ccccc3s2)sc2c1CCN(C(C)=O)C2
inactive: growth inhibition [1] 7.87% | growth inhibition [2] 1.73% | viability increase [3] -6.02% | viability [4] 71.7% | viability [5] 68% | inhibition [6] 4% | RAM network inhibition [7] 5.96%

COC(=O)C1(C)Nc2ccccc2C(=O)N1c1ccccc1C (stereo not given)
inactive: growth inhibition [1] -7.67% | growth inhibition [2] -8.55% | viability increase [3] -0.74% | viability [4] 104% | viability [5] 102% | inhibition [6] 2.51% | RAM network inhibition [7] 5.2%

COc1ccc(C2C(C(=O)Nc3ccc(F)cc3)=C(C)Nc3nc(CCCO)nn32)cc1 (stereo not given)
inactive: growth inhibition [1] -0.24% | growth inhibition [2] -1.29% | viability increase [3] -1.2% | viability [4] 96.6% | viability [5] 100% | inhibition [6] 0.24% | RAM network inhibition [7] 0.37%

O=C(Nc1nc2ccccc2s1)c1ccc(Cl)s1
inactive: growth inhibition [1] -14.7% | growth inhibition [2] -29.6% | viability increase [3] -3.11% | viability [4] 88.3% | viability [5] 77% | inhibition [6] 2.79% | RAM network inhibition [7] 1.32%

Cc1ccccc1-c1c(C)oc2cc(O)ccc2c1=O
inactive: growth inhibition [1] 1.68% | growth inhibition [2] -0.005% | viability increase [3] -4.28% | viability [4] 96.8% | viability [5] 92.2% | inhibition [6] 2.21% | RAM network inhibition [7] 2.67%

CN(C)S(=O)(=O)c1ccc(C(=O)OCCCN=C2NS(=O)(=O)c3ccccc32)cc1
inactive: growth inhibition [1] -13% | growth inhibition [2] -15.2% | viability increase [3] 0.05% | viability [4] 109% | viability [5] 102% | inhibition [6] 0.955% | RAM network inhibition [7] 2.94%

COc1ccc(C2C(C(=O)NCc3cccnc3)c3ccccc3C(=O)N2C)cc1OC (stereo not given)
inactive: growth inhibition [1] -16.2% | growth inhibition [2] -13.9% | viability increase [3] -0.88% | viability [4] 101% | viability [5] 96.6% | inhibition [6] 1.71% | RAM network inhibition [7] -0.99%

CC(=O)c1ccc(NC(=O)CSC(C)C)cc1
inactive: growth inhibition [1] -0.135% | growth inhibition [2] -18.6% | viability increase [3] -0.64% | viability [4] 102% | viability [5] 97.9% | inhibition [6] 1.36% | RAM network inhibition [7] 0.37%

CCCC(=O)NCCCc1nc2ccccc2n1C(C)C
inactive: growth inhibition [1] -18.1% | growth inhibition [2] -23.6% | viability increase [3] 1.18% | viability [4] 102% | viability [5] 96.2% | inhibition [6] 1.66% | RAM network inhibition [7] 3.95%

Cn1c(=O)c2cc(S(=O)(=O)NC(C(=O)Nc3cccnc3)c3ccccc3)ccc2n(C)c1=O (stereo not given)
inactive: growth inhibition [1] -3.52% | growth inhibition [2] -1.8% | viability increase [3] -2.15% | viability [4] 99% | viability [5] 91.9% | inhibition [6] 1.96% | RAM network inhibition [7] 0.58%

COc1ccc(OC)c(C2C(C(N)=O)=C(C)Nc3nc(CCCO)nn32)c1 (stereo not given)
inactive: growth inhibition [1] -12.9% | growth inhibition [2] -20.6% | viability increase [3] 0.09% | viability [4] 97.3% | viability [5] 95.6% | inhibition [6] 1.61% | RAM network inhibition [7] 5.21%

CCN1C(=O)C(O)(CC(=O)c2ccc3c(c2)OCCO3)c2ccccc21 (stereo not given)
inactive: growth inhibition [1] -0.735% | growth inhibition [2] -5.33% | viability increase [3] -2.07% | viability [4] 99.1% | viability [5] 94% | inhibition [6] 0.24% | RAM network inhibition [7] 5.92%
